Measurements reported in paper PMC2821697 (Bioorganic & medicinal chemistry, 2009).

Experiments:
[1] = test system: MDA-MB-231 (estrogen receptor negative breast cancer); experiment: Cell growth inhibition assay; assay type: cell-based; details: Homo sapiens, MDA-MB-231, 72 h, read-out: ED50 against MDA-MB-231
In short: (§1)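 Trypsinized cells were seeded in 96-well plates, then exposed 72 h to test compound from DMSO-diluted stock. Cells were TCA-fixed, stained with 0.4% SRB for 10 min, and dye solubilized in trizma base; A515. ED50 is the concentration halving net protein increase, mean ± SEM of ≥2 independent determinations.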

DU145 (prostate cancer) = experiment: Cell growth inhibition assay; assay type: cell-based; details: Homo sapiens, DU-145, 72 h, read-out: ED50 against DU145
A549 (human lung cancer) = experiment: Cell growth inhibition assay; assay type: cell-based; details: A549, 72 h, read-out: ED50 against A549
In short: as §1

[2] = test system: KB (nasopharyngeal carcinoma); experiment: Cell growth inhibition assay; assay type: cell-based; details: Homo sapiens, 72 h, read-out: ED50 against KB
In short: as §1

[3] = test system: SK-BR-3 (HER2 over-expressing breast cancer); experiment: Cell growth inhibition assay; assay type: cell-based, human; details: for ED50 against SK-BR-3: mean ED50+SEM, 2 or more independent tests, SRB, 72 h; for cancer cell line selectivity: fold more potent against SK-BR-3 compared with other cancer cell lines tested: SK-BR-3 versus six additional tested cancer cell lines
In short: as §1

[4] = test system: SK-BR-3 breast cancer cell line; experiment: MTT assay, SK-BR-3; assay type: cell-based, human; details: 72 h, single experiment
[5] = test system: 184A1 normal breast cell line; experiment: MTT assay, 184A1 normal breast cell line; assay type: cell-based; details: 72 h, single experiment
In short: (§2)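 184A1 and MCF10A were from ATCC. Cells were seeded at 5000/well in the recommended growth medium and incubated overnight. Test compound dissolved in DMSO was then added, followed by 72 h at 37 °C, 5% CO2. MTT reagent was added for 2 h, and formazan was read at OD 570. Data are mean and standard deviation of replicates from a single experiment.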

[6] = test system: MCF10A normal breast cell line; experiment: MTT assay, MCF10A normal breast cell line; assay type: cell-based; details: 72 h, single experiment
In short: as §2

SMILES	IC50 [2] [µM]	ED50 against SK-BR-3 [3] [µM]	cancer cell line selectivity: fold more potent against SK-BR-3 compared with other cancer cell lines tested [3]	further results
Cc1cccc2c1ccc1c3occ(C)c3c(=O)oc21 [Compound 1, Neo-tanshinlactone]	> 37.9	–	–	IC50 [1]: 37.9 ± 1.4 µM; IC50 (DU145 (prostate cancer)): 58.3 ± 2 µM; IC50 (A549 (human lung cancer)): 54.2 ± 3.4 µM
Cc1cccc(-c2cc3occ(C)c3c(=O)o2)c1 [Compound 10, 3-Methyl-6-m-tolyl-4H-furo[3,2-c]pyran-4-one]	–	1.50 ± 0.04	–	–
COc1cccc(-c2cc3occ(C)c3c(=O)o2)c1 [Compound 11, 6-(3-Methoxyphenyl)-3-methyl-4H-furo[3,2-c]pyran-4-one]	> 78.1	–	–	–
CCOc1cccc(-c2cc3occ(C)c3c(=O)o2)c1 [Compound 12, 6-(3-Ethoxyphenyl)-3-methyl-4H-furo[3,2-c]pyran-4-one]	–	0.67 ± 0.03	–	–
COc1cc(OC)cc(-c2cc3occ(C)c3c(=O)o2)c1 [Compound 25, 6-(3,5-Dimethoxyphenyl)-3-methyl-4H-furo[3,2-c]pyran-4-one]	> 69.9	0.28 ± 0.01	100- to 250 fold	interpolated ED50 against SK-BR-3 [4]: 1.0 µM; interpolated ED50 against 184A1 [5]: 16.8 µM; potency against SK-BR-3 relative to 1 ([3]; ED50 compared with neo-tanshinlactone (1)): approximately threefold; interpolated ED50 against MCF10A [6]: > 35.0 µM
COc1cc(-c2cc3occ(C)c3c(=O)o2)cc(OC)c1OC [Compound 27, 3-Methyl-6-(3,4,5-trimethoxyphenyl)-4H-furo[3,2-c]pyran-4-one]	> 63.3	0.44 ± 0.01	100- to 250 fold	–
